The list is not random: actives were taken first. Their share in the collection is about 1.8%.
MT1-MMP act inh – blockers of MT1-MMP proenzyme processing, primary screen, HT1080 RFP-PRO-GFP cells, GFP/RFP fluorescence; GFP/RFP ratio fluorescence, overnight; percent of plate control window, DMSO zero; GFP/RFP ratio change, % at 20 µM; 360,000 tested, 0.061% active;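 active = GFP/RFP ratio change of at least 30% with cell ATP level not reduced by more than half and red fluorescence within 50% of control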
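Read-out: GFP/RFP fluorescence ratio; Test system: RFP-PRO-GFP reporter HT1080 cells; Compound dosing: single-point 20 µM compound, 1% DMSO; Times: overnight compound exposure at 37 °C.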
DAGLB inhibitor – DAGLB lipase inhibitors, primary screen, biochemical, fluorescence, HTS; Diacylglycerol lipase-beta (Homo sapiens), Q8NCG7; HEK293T DAGLB membrane lysate, EnzChek fluorogenic substrate; inhibition, % at 5.17 µM; 340,000 tested, 0.059% active; in the data active = inhibition above about 34%
Target sequence (Q8NCG7 whole entry, looked up): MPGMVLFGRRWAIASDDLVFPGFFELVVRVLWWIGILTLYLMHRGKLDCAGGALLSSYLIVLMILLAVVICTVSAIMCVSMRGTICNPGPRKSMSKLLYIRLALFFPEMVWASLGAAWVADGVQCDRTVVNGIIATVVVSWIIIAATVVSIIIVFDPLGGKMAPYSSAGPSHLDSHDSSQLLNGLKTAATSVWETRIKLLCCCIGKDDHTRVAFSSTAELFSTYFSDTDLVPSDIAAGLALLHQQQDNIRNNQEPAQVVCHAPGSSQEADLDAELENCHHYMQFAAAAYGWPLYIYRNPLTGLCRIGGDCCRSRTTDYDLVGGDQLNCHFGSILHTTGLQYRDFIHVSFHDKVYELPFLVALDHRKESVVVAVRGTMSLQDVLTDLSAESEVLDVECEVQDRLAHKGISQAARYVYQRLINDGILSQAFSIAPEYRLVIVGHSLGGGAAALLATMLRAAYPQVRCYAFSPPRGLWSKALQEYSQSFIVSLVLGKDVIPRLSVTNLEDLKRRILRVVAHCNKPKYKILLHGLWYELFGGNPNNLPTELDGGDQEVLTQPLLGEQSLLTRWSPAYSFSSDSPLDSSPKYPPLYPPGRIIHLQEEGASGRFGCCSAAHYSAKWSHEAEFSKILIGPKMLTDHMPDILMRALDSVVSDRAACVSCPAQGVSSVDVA
hiPSC survival – enhancers of single-cell hiPSC survival, primary screen, ATPlite luminescence; survival enhancement, % at 20 µM; 100% = ROCK inhibitor wells, 0% = DMSO; 360,000 tested, 0.044% active; in the data active = survival enhancement above about 18%;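 note: cells exposed to compounds for 16 hours before the ATP read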
Ecoli rRNA inh – reduced GFP signal of wild-type E. coli, primary screen, bacterial rRNA inhibitor project, GFP/RFP fluorescence, OD600, single point | GFP signal change (wild-type ribosome), % (test concentration not listed) | E. coli WT GFP vs humanized-ribosome RFP mutants, 24 h; active compounds read low; DMSO median 0, no signal -100 | 350,000 tested, 1.6% active;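 active = significant combined selectivity score with lowered wild-type GFP, culture density cut under 30%, mutant RFP and density less affected; inactive = any of these conditions unmet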
Cneo AK release – Cryptococcus neoformans cell lysis inducers, primary screen, AK release luminescence, single concentration; lysis activity, % at 15 µM; C. neoformans lysis, adenylate kinase release luminescence, 4 h; normalised: neutral wells 0, clomiphene wells 100; 360,000 tested, 0.2% active; AID 651654, 2012;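 active = mean lysis activity across replicates of at least 80%, whatever share of replicates individually reach that level; inactive = mean lysis activity below 80%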
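Material: C. neoformans cells; Schedule: 4 h static compound exposure, 37 °C, read 1 h post-reagent; Measured by: adenylate kinase release luminescence; Read-out: signal increase indicating cell lysis; Controls: Clomiphene as positive lysis control.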
SKN-1 block – suppressors of acrylamide-induced Pgst-4::GFP reporter in worms, primary screen, SKN-1 inhibitor project, whole organism, uHTS, GFP/RFP fluorescence ratio, strain VP596 | C. elegans VP596 Pgst-4::GFP/RFP ratio, 24 h | inhibition, % at 21.8 µM | 360,000 tested, 0.49% active | AID 624304, 2012;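 active = interference check ratio from 0.5 to 1.5 plus GFP to RFP signal ratio inhibition reaching or exceeding a fixed threshold, cut at about 30% in these data, passing the limit was not always enough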
A number is an active result; . = inactive; / = no result given.

SMILES	MT1-MMP act inh	DAGLB inhibitor	hiPSC survival	Ecoli rRNA inh	Cneo AK release	SKN-1 block
COc1ccc2c3c(n(C)c2c1)[C@H](CO)N(C(=O)C1CCOCC1)CC31CCN(Cc2cccc(F)c2)CC1	/	/	/	.	/	/
CCCNC(=O)NC[C@@H]1[C@H](c2ccc(C3=CCCC3)cc2)[C@H](CO)N1C(C)=O	/	/	/	.	.	/
COc1ccc(S(=O)(=O)Nc2cccc(-c3ccc(N4CCCCCC4)nn3)c2)cc1OC	.	.	.	.	.	.
O=C(C1CCC1)N1CC2(C1)[C@H](c1ccccc1)[C@H](CO)N2C(=O)c1cccnc1	/	/	/	.	/	/
O=C(C[n+]1cc(-c2ccc(Cl)cc2)n2c1CCCCC2)c1ccccc1	.	.	.	-51	/	.
Clc1ccc(Cc2noc(-c3cccs3)n2)cc1	.	.	.	/	.	81.6
CCN1C(=O)S/C(=C/c2ccc(Sc3nc4ccccc4[nH]3)o2)C1=O	.	.	.	-23	.	.
Nc1cc(Cl)ccc1Oc1ccc2ccccc2c1	.	.	.	-24	/	.
C[C@H]1CN([C@@H](C)CO)C(=O)c2cc(-c3ccc(F)cc3)cnc2O[C@H]1CN(C)Cc1ccc(F)cc1	/	/	/	.	/	/
COc1ccc(CN(C)Cc2c(O)ccc3ccccc23)cc1	.	.	.	.	.	.
O=C(Nc1ccc(N2CCOCC2)cc1)c1ccc(S(=O)(=O)N2CCCCC2)cc1	.	.	.	/	.	.
O=C(C[C@@H]1CC[C@H](NC(=O)Nc2cccc(F)c2)[C@H](CO)O1)NCC1CCCCC1	/	/	/	.	.	/
CC(C)OC(=O)N(C)C[C@H]1OCc2cn(nn2)CCCC(=O)N([C@@H](C)CO)C[C@@H]1C	/	/	/	.	.	/
O=C(c1ccc(Br)cc1)c1cc([N+](=O)[O-])ccc1N1CCOCC1	.	.	.	.	/	65.2
COc1cc(CN2CCCC(CO)(Cc3ccccc3F)C2)ccc1O (stereo not drawn)	.	.	.	.	.	.
C[C@@H]1CN([C@@H](C)CO)C(=O)c2cc(-c3ccc(C#N)cc3)cnc2O[C@@H]1CN(C)C(=O)Nc1ccc(F)cc1	/	/	/	.	92	/
COc1cccc(NC(=O)N2C[C@@H](O)COC[C@@H]3O[C@@H](CC(=O)NCCCN4CCOCC4)CC[C@H]32)c1	/	/	/	.	.	/
CN(C)S(=O)(=O)c1cccc(NC(=O)COc2ccccc2C(=O)NCc2ccccc2)c1	.	.	.	-34	.	.
Cc1noc(C)c1COc1ccc(C(=O)Nc2ccccc2)cc1	.	.	.	.	/	.
CCCOc1ccc(OCCSc2ncccn2)cc1	.	.	.	/	.	37.6
COC(=O)N(C)C[C@H]1OCc2cn(nn2)CCCC(=O)N([C@H](C)CO)C[C@@H]1C	/	/	/	.	99.8	/
Cc1cccc(C)c1NC(=O)C1c2ccccc2OCC(=O)N1Cc1ccc2c(c1)OCO2 (stereo not drawn)	.	/	.	-22.5	/	.
O=C(C[C@@H]1CC[C@H](NC(=O)Nc2ccc(C(F)(F)F)cc2)[C@@H](CO)O1)NCCN1CCCC1	/	/	/	.	.	/
Brc1ccc(OCc2cn3ccccc3n2)cc1	.	.	.	.	/	47.7
C[C@H]1CN([C@@H](C)CO)C(=O)c2cc(NS(C)(=O)=O)ccc2O[C@@H]1CN(C)S(=O)(=O)c1ccccc1	/	/	/	.	/	/
C[C@H](CO)N1C[C@H](C)[C@@H](CN(C)C(=O)Nc2ccc(C(F)(F)F)cc2)Oc2ccc(NS(=O)(=O)c3ccc(F)cc3)cc2CC1=O	/	/	/	.	.	/
COc1cc2c(cc1OC)CN(CCC(C)c1ccc(Cl)cc1)CC2 (stereo not drawn)	.	.	.	-33	.	.
COc1cc(CO)cc(I)c1O[C@H]1C=C(C(=O)NCCO)C[C@@H](N(C(=O)c2cc3ccccc3oc2=O)C2CCCCCC2)[C@@H]1O	/	/	/	/	.	/
Clc1ccc(-n2nnnc2-c2cnc3ccccc3c2-c2ccccc2)cc1	.	.	.	-21.2	/	.
